Measured values from ChEMBL document CHEMBL2384906, “Biological activity, design, synthesis and structure activity relationship of some novel derivatives of curcumin containing sulfonamides” (Eur J Med Chem, 2013).
In brackets after ≈: the same amount, converted by molar mass. Activity calls are given as the source filed them. No cut-off for these calls is given here.

Key:
Mus musculus = test: Antiinflammatory activity in mouse assessed as inhibition of carrageenan-induced increase in paw volume at 200 mg/kg administered 1 hr prior to carrageenan challenge measured after 3 hrs relative to control; format: functional
Method in brief: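 Mice were fasted 2 h and placed in groups of five. Controls received saline i.p. Phenylbutazone was given at 100 mg/kg i.p., curcumin at 200 mg/kg i.p., and derivatives at 200 mg/kg. After 1 h, 0.1 mL of 1% carrageenan in saline was injected subplantar into the right hind paw. Paw volume was followed by plethysmometer for 3 h, and % inhibition was calculated as (Vc − Vt)/Vc × 100.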

HCT-116 = test: Cytotoxicity against human HCT116 cells after 24 hrs by MTT assay; format: functional, cell-based
Method in brief: (§1)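 The MTT assay seeded 5 × 10⁴ cells per well and grew them 24 h in RPMI 1640 with compound at 2.5–200 µM. Medium without cells was the blank and adriamycin the positive control. MTT was added for 4 h at 37 °C, formazan was solubilised, and absorbance was read at 570 nm. IC50 is the concentration that cuts viability 50% against untreated cells.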

QG-56 = test: Cytotoxicity against human QG56 cells after 24 hrs by MTT assay; format: functional, cell-based; method in brief: as §1
HeLa = test: Cytotoxicity against human HeLa cells after 24 hrs by MTT assay; format: functional, cell-based; method in brief: as §1
HepG2 = test: Cytotoxicity against human HepG2 cells after 24 hrs by MTT assay; format: functional, cell-based; method in brief: as §1
Trichoderma viride [1] = test: Antifungal activity against Trichoderma viride MTCC 1107 after 48 hrs; format: functional; settings: MTCC 1107, 48 h
Trichoderma viride [2] = test: Antifungal activity against Trichoderma viride MTCC 1107 assessed as zone of inhibition at 20 uM after 48 hrs by disc diffusion method; format: functional; settings: MTCC 1107, 48 h, read-out: IZ
Method in brief: (§2)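 Spores from 4-day potato dextrose agar cultures, suspended in sterile water at 1.5 × 10⁵ CFU/mL. 0.2 mL was spread on potato dextrose agar. 5 mm filter-paper discs soaked with test compound were laid on the lawn. Incubation was 48 h at 28 °C, then the inhibition zone was measured in mm. Fluconazole was the positive control and acetone the negative control.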

Trichoderma viride [3] = test: Antifungal activity against Trichoderma viride MTCC 1107 assessed as zone of inhibition at 40 uM after 48 hrs by disc diffusion method; format: functional; settings: MTCC 1107, 48 h, read-out: IZ; method in brief: as §2
Trichoderma viride [4] = test: Antifungal activity against Trichoderma viride MTCC 1107 assessed as zone of inhibition at 80 uM after 48 hrs by disc diffusion method; format: functional; settings: MTCC 1107, 48 h, read-out: IZ; method in brief: as §2
Curvularia lunata [5] = test: Antifungal activity against Curvularia lunata MTCC 581 after 48 hrs; format: functional; settings: MTCC 581, 48 h
Curvularia lunata [6] = test: Antifungal activity against Curvularia lunata MTCC 581 assessed as zone of inhibition at 20 uM after 48 hrs by disc diffusion method; format: functional; settings: MTCC 581, 48 h, read-out: IZ; method in brief: as §2
Curvularia lunata [7] = test: Antifungal activity against Curvularia lunata MTCC 581 assessed as zone of inhibition at 40 uM after 48 hrs by disc diffusion method; format: functional; settings: MTCC 581, 48 h, read-out: IZ; method in brief: as §2
Aspergillus flavus [8] = test: Antifungal activity against Aspergillus flavus MTCC 1021 after 48 hrs; format: functional; settings: MTCC 1021, 48 h
Curvularia lunata [9] = test: Antifungal activity against Curvularia lunata MTCC 581 assessed as zone of inhibition at 80 uM after 48 hrs by disc diffusion method; format: functional; settings: MTCC 581, 48 h, read-out: IZ; method in brief: as §2
Aspergillus flavus [10] = test: Antifungal activity against Aspergillus flavus MTCC 1021 assessed as zone of inhibition at 20 uM after 48 hrs by disc diffusion method; format: functional; method in brief: as §2
Aspergillus flavus [11] = test: Antifungal activity against Aspergillus flavus MTCC 1021 assessed as zone of inhibition at 40 uM after 48 hrs by disc diffusion method; format: functional; settings: MTCC 1021, 48 h, read-out: IZ; method in brief: as §2
Aspergillus flavus [12] = test: Antifungal activity against Aspergillus flavus MTCC 1021 assessed as zone of inhibition at 80 uM after 48 hrs by disc diffusion method; format: functional; settings: MTCC 1021, 48 h, read-out: IZ; method in brief: as §2
Aspergillus niger [13] = test: Antifungal activity against Aspergillus niger MTCC 1108 after 48 hrs; format: functional; settings: MTCC 1108, 48 h
Aspergillus niger [14] = test: Antifungal activity against Aspergillus niger MTCC 1108 assessed as zone of inhibition at 20 uM after 48 hrs by disc diffusion method; format: functional; method in brief: as §2
Aspergillus niger [15] = test: Antifungal activity against Aspergillus niger MTCC 1108 assessed as zone of inhibition at 40 uM after 48 hrs by disc diffusion method; format: functional; method in brief: as §2
Aspergillus niger [16] = test: Antifungal activity against Aspergillus niger MTCC 1108 assessed as zone of inhibition at 80 uM after 48 hrs by disc diffusion method; format: functional; settings: MTCC 1108, 48 h, read-out: IZ; method in brief: as §2
Escherichia coli [17] = test: Antimicrobial activity against Escherichia coli ATCC 35218 after 24 hrs by broth micro serial dilution method; format: functional; settings: ATCC 35218, 24 h
Method in brief: (§3)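 This was broth microdilution in autoclaved Mueller-Hinton broth. 150 µL of compound per well was serially diluted […], and 50 µL of test organism was added. Plates were incubated 24 h at 37 °C and optical density was read.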

Escherichia coli [18] = test: Antimicrobial activity against Escherichia coli ATCC 35218 assessed as diameter of inhibition zone at 20 uM after 24 hrs by Kirby -Baur disc diffusion method; format: functional
Method in brief: (§4)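 Kirby-Bauer disc diffusion was used. Acetone stocks (160 µM) were serially doubled down to 80, 40 and 20 µM. 4 µL of each went onto 5 mm sterile paper discs, which were dried 30 min at 50 °C. Inoculum was 1.5 × 10⁸ CFU/mL diluted to 3 × 10² CFU/mL, and 50 µL was spread on Mueller-Hinton agar. After 24 h at 37 °C the inhibition-zone diameter was measured. Ciprofloxacin served as positive control.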

Escherichia coli [19] = test: Antimicrobial activity against Escherichia coli ATCC 35218 assessed as diameter of inhibition zone at 40 uM after 24 hrs by Kirby -Baur disc diffusion method; format: functional; method in brief: as §4
Escherichia coli [20] = test: Antimicrobial activity against Escherichia coli ATCC 35218 assessed as diameter of inhibition zone at 80 uM after 24 hrs by Kirby -Baur disc diffusion method; format: functional; settings: ATCC 35218, 24 h, read-out: DIZ; method in brief: as §4
Pseudomonas aeruginosa [21] = test: Antimicrobial activity against Pseudomonas aeruginosa ATCC 15499 after 24 hrs by broth micro serial dilution method; format: functional; settings: ATCC 15499, 24 h; method in brief: as §3
Pseudomonas aeruginosa [22] = test: Antimicrobial activity against Pseudomonas aeruginosa ATCC 15499 assessed as diameter of inhibition zone at 20 uM after 24 hrs by Kirby -Baur disc diffusion method; format: functional; method in brief: as §4
Pseudomonas aeruginosa [23] = test: Antimicrobial activity against Pseudomonas aeruginosa ATCC 15499 assessed as diameter of inhibition zone at 40 uM after 24 hrs by Kirby -Baur disc diffusion method; format: functional; settings: ATCC 15499, 24 h, read-out: DIZ; method in brief: as §4
Pseudomonas aeruginosa [24] = test: Antimicrobial activity against Pseudomonas aeruginosa ATCC 15499 assessed as diameter of inhibition zone at 80 uM after 24 hrs by Kirby -Baur disc diffusion method; format: functional; settings: ATCC 15499, 24 h, read-out: DIZ; method in brief: as §4
Salmonella typhi [25] = test: Antimicrobial activity against Salmonella typhi ATCC 23564 after 24 hrs by broth micro serial dilution method; format: functional, Salmonella enterica subsp. enterica serovar Typhi; settings: Salmonella enterica, ATCC 23564, 24 h
Salmonella typhi [26] = test: Antimicrobial activity against Salmonella typhi ATCC 23564 assessed as diameter of inhibition zone at 20 uM after 24 hrs by Kirby -Baur disc diffusion method; format: functional; settings: Salmonella enterica subsp. enterica serovar Typhi
Salmonella typhi [27] = test: Antimicrobial activity against Salmonella typhi ATCC 23564 assessed as diameter of inhibition zone at 40 uM after 24 hrs by Kirby -Baur disc diffusion method; format: functional; settings: Salmonella enterica subsp. enterica serovar Typhi
Salmonella typhi [28] = test: Antimicrobial activity against Salmonella typhi ATCC 23564 assessed as diameter of inhibition zone at 80 uM after 24 hrs by Kirby -Baur disc diffusion method; format: functional, Salmonella enterica subsp. enterica serovar Typhi; settings: Salmonella enterica, ATCC 23564, 24 h; read-out: DIZ
Bacillus cereus [29] = test: Antimicrobial activity against Bacillus cereus MTCC 7350 after 24 hrs by broth micro serial dilution method; format: functional; settings: MTCC 7350, 24 h; method in brief: as §3
Bacillus cereus [30] = test: Antimicrobial activity against Bacillus cereus MTCC 7350 assessed as diameter of inhibition zone at 20 uM after 24 hrs by Kirby -Baur disc diffusion method; format: functional; method in brief: as §4
Bacillus cereus [31] = test: Antimicrobial activity against Bacillus cereus MTCC 7350 assessed as diameter of inhibition zone at 40 uM after 24 hrs by Kirby -Baur disc diffusion method; format: functional; method in brief: as §4
Bacillus cereus [32] = test: Antimicrobial activity against Bacillus cereus MTCC 7350 assessed as diameter of inhibition zone at 80 uM after 24 hrs by Kirby -Baur disc diffusion method; format: functional; settings: MTCC 7350, 24 h, read-out: DIZ; method in brief: as §4
Staphylococcus aureus [33] = test: Antimicrobial activity against Staphylococcus aureus ATCC 11632 after 24 hrs by broth micro serial dilution method; format: functional; settings: ATCC 11632, 24 h; method in brief: as §3
Staphylococcus aureus [34] = test: Antimicrobial activity against Staphylococcus aureus ATCC 11632 assessed as diameter of inhibition zone at 20 uM after 24 hrs by Kirby -Baur disc diffusion method; format: functional; method in brief: as §4
Staphylococcus aureus [35] = test: Antimicrobial activity against Staphylococcus aureus ATCC 11632 assessed as diameter of inhibition zone at 40 uM after 24 hrs by Kirby -Baur disc diffusion method; format: functional; method in brief: as §4
Staphylococcus aureus [36] = test: Antimicrobial activity against Staphylococcus aureus ATCC 11632 assessed as diameter of inhibition zone at 80 uM after 24 hrs by Kirby -Baur disc diffusion method; format: functional; settings: ATCC 11632, 24 h, read-out: DIZ; method in brief: as §4

## COc1cc(/C=C/C(=O)C(/N=N/c2ccc(S(=O)(=O)Nc3cc(C)on3)cc2)=C(O)/C=C/c2ccc(O)c(OC)c2)ccc1O
Mus musculus
  inhibition in vivo at 200 mg/kg: 14.5%
HCT-116
  IC50: Not Active
QG-56
  IC50: Not Active
HeLa
  IC50: > 100 µM
HepG2
  IC50: Not Active
Trichoderma viride [1]
  MIC: 80 µM (≈ 50.6 µg/mL)
Trichoderma viride [2]
  zone of inhibition at 20 µM: 9 mm
Trichoderma viride [3]
  zone of inhibition at 40 µM: 11 mm
Trichoderma viride [4]
  zone of inhibition at 80 µM: 13 mm
Curvularia lunata [5]
  MIC: 80 µM (≈ 50.6 µg/mL)
Curvularia lunata [6]
  zone of inhibition at 20 µM: 9 mm
Curvularia lunata [7]
  zone of inhibition at 40 µM: 11 mm
Aspergillus flavus [8]
  MIC: 80 µM (≈ 50.6 µg/mL)
Curvularia lunata [9]
  zone of inhibition at 80 µM: 13 mm
Aspergillus flavus [10]
  inhibition zone (IZ): inactive
Aspergillus flavus [11]
  zone of inhibition at 40 µM: 9 mm
Aspergillus flavus [12]
  zone of inhibition at 80 µM: 10 mm
Aspergillus niger [13]
  MIC: > 80 µM
Aspergillus niger [14]
  inhibition zone (IZ): inactive
Aspergillus niger [15]
  inhibition zone (IZ): inactive
Aspergillus niger [16]
  zone of inhibition at 80 µM: 12 mm
Escherichia coli [17]
  MIC: > 80 µM
Escherichia coli [18]
  diameter of the inhibition zone (DIZ): inactive
Escherichia coli [19]
  diameter of the inhibition zone (DIZ): inactive
Escherichia coli [20]
  zone of inhibition at 80 µM: 11 mm
Pseudomonas aeruginosa [21]
  MIC: > 80 µM
Pseudomonas aeruginosa [22]
  diameter of the inhibition zone (DIZ): inactive
Pseudomonas aeruginosa [23]
  zone of inhibition at 40 µM: 9 mm
Pseudomonas aeruginosa [24]
  zone of inhibition at 80 µM: 9 mm
Salmonella typhi [25]
  MIC: > 80 µM
Salmonella typhi [26]
  diameter of the inhibition zone (DIZ): inactive
Salmonella typhi [27]
  diameter of the inhibition zone (DIZ): inactive
Salmonella typhi [28]
  zone of inhibition at 80 µM: 9 mm
Bacillus cereus [29]
  MIC: > 80 µM
Bacillus cereus [30]
  diameter of the inhibition zone (DIZ): inactive
Bacillus cereus [31]
  diameter of the inhibition zone (DIZ): inactive
Bacillus cereus [32]
  zone of inhibition at 80 µM: 9 mm
Staphylococcus aureus [33]
  MIC: > 80 µM
Staphylococcus aureus [34]
  diameter of the inhibition zone (DIZ): inactive
Staphylococcus aureus [35]
  diameter of the inhibition zone (DIZ): inactive
Staphylococcus aureus [36]
  zone of inhibition at 80 µM: 9 mm
